{"source": "ChEMBL document CHEMBL1139977", "about": "“Synthesis and RET protein kinase inhibitory activity of 3-arylureidobenzylidene-indolin-2-ones” (Bioorg Med Chem Lett, 2007)", "key": {"[1]": {"assay": "Antiproliferative activity against RET C634R mutant oncogene-transformed mouse NIH3T3MEN2A after 72 hrs", "assay_type": "functional", "summary_of_the_method": "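Cells kept at 37 °C in 10% CO2 in DMEM. NIH3T3MEN2A were grown with 5% serum; parental NIH3T3 and NIH3T3H-RAS with 10% calf serum. Compounds were dissolved in DMSO and diluted in medium to 0.5% solvent final.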"}, "NIH3T3MEN2A": {"system": "NIH3T3MEN2A", "assay": "Reversion of RET C634R mutant oncogene-transformed morphologic phenotype of mouse NIH3T3MEN2A cells at 10 uM after 72 hrs", "assay_type": "functional, cell-based"}, "[2]": {"molecular_target": "T1, Proto-oncogene tyrosine-protein kinase receptor Ret (Homo sapiens, UniProt P07949)", "T1 sequence (P07949 whole entry)": "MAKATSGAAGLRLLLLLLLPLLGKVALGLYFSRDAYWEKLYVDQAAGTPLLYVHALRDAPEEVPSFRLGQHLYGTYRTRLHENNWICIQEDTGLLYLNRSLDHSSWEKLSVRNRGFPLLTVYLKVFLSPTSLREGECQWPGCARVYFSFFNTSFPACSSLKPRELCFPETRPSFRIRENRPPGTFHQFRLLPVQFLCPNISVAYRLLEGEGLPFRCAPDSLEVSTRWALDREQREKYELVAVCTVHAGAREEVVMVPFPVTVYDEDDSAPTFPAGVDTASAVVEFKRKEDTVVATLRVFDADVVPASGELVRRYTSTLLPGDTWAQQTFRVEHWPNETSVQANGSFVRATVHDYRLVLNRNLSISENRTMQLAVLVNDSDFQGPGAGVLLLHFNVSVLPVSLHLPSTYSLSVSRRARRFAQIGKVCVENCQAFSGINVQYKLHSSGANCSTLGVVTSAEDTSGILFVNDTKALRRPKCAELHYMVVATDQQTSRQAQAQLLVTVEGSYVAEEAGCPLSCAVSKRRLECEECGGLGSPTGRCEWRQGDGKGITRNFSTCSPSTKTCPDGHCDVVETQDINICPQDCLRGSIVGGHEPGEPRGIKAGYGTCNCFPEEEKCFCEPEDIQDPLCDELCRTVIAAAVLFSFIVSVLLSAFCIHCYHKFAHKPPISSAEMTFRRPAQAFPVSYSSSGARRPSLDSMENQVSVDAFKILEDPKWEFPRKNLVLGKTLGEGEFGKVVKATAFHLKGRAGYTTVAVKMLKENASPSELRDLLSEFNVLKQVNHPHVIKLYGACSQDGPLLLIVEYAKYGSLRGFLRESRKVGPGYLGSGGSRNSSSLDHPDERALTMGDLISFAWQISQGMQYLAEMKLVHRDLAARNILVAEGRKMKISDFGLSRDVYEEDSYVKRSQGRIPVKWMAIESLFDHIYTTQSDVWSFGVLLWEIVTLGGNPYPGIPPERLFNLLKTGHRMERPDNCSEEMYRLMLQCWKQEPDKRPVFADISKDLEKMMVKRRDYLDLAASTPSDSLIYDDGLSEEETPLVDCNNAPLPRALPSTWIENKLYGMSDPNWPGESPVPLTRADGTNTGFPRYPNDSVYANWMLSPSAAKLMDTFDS", "assay": "Inhibition of RET in mouse NIH3T3MEN2A cells", "assay_type": "cell-based"}, "NIH3T3 [3]": {"system": "NIH3T3", "assay": "Antiproliferative activity against H-RAS transformed mouse NIH3T3 cells after 72 hrs", "conditions": "NIH3T3, 72 h"}, "NIH3T3 [4]": {"system": "NIH3T3", "assay": "Antiproliferative activity against mouse NIH3T3 after 72 hrs", "conditions": "NIH3T3, 72 h"}, "[5]": {"molecular_target": "T1, Proto-oncogene tyrosine-protein kinase receptor Ret", "assay": "Inhibition of RET in mouse NIH3T3MEN2A cells up to 3 uM", "assay_type": "cell-based", "summary_of_the_method": "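NIH3T3MEN2A cells (DMEM with 5% serum, 37 °C, 10% CO2) were exposed to vehicle or a range of concentrations for 24 h, with DMSO at 0.5% final. Whole-cell lysates were Western blotted for Ret autophosphorylation with anti-pTyr (4G10) and anti-pRet-Tyr1062 antibodies, and Ret protein expression was also probed.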"}}, "note": "The source made the active and inactive calls. The calls are words filed in the database; no cut-off is given here."}
{"smiles": "O=C(Nc1ccccc1)Nc1ccc(/C=C2\\C(=O)Nc3ccccc32)cc1", "values": [{"measurement": "IC50", "setting": "[1]", "value": "> 40", "unit": "µM"}, {"measurement": "Activity", "setting": "NIH3T3MEN2A", "value": "inactive"}]}
{"smiles": "COc1cc2c(cc1OC)/C(=C\\c1ccc(NC(=O)N3CCN(C)CC3)cc1)C(=O)N2", "values": [{"measurement": "IC50", "setting": "[1]", "value": 15.8, "unit": "µM"}, {"measurement": "IC50", "setting": "[2]", "value": "> 3", "unit": "µM"}, {"measurement": "Activity", "setting": "NIH3T3MEN2A", "value": "Active"}]}
{"smiles": "COc1cc2c(cc1OC)/C(=C\\c1ccc(NC(=O)Nc3ccncc3)cc1)C(=O)N2", "values": [{"measurement": "IC50", "setting": "[1]", "value": 4.7, "unit": "µM"}, {"measurement": "Activity", "setting": "NIH3T3MEN2A", "value": "inactive"}]}
{"smiles": "COc1cc2c(cc1OC)/C(=C\\c1ccc(NC(=O)Nc3ccc4c(c3)OCO4)cc1)C(=O)N2", "values": [{"measurement": "IC50", "setting": "[1]", "value": 19.4, "unit": "µM"}, {"measurement": "Activity", "setting": "NIH3T3MEN2A", "value": "inactive"}]}
{"smiles": "COc1ccc(NC(=O)Nc2ccc(/C=C3/C(=O)Nc4cc(OC)c(OC)cc43)cc2)cc1", "values": [{"measurement": "IC50", "setting": "NIH3T3 [3]", "value": 12.3, "unit": "µM"}, {"measurement": "IC50", "setting": "[1]", "value": 3.6, "unit": "µM"}, {"measurement": "IC50", "setting": "NIH3T3 [4]", "value": 14.7, "unit": "µM"}, {"measurement": "Activity", "setting": "NIH3T3MEN2A", "value": "Active"}]}
{"smiles": "O=C(Nc1ccccc1)Nc1ccc(/C=C2\\C(=O)Nc3ccc(Cl)cc32)cc1", "values": [{"measurement": "IC50", "setting": "[1]", "value": "> 40", "unit": "µM"}, {"measurement": "Activity", "setting": "NIH3T3MEN2A", "value": "inactive"}]}
{"smiles": "COc1cc2c(cc1OC)C(Cc1ccc(NC(=O)Nc3ccccc3)cc1)C(=O)N2", "note": "(stereo unspecified)", "values": [{"measurement": "IC50", "setting": "[1]", "value": 21.5, "unit": "µM"}, {"measurement": "Activity", "setting": "NIH3T3MEN2A", "value": "inactive"}]}
{"smiles": "COc1cc2c(cc1OC)/C(=C\\c1ccc(O)cc1)C(=O)N2", "values": [{"measurement": "IC50", "setting": "NIH3T3 [3]", "value": 19.7, "unit": "µM"}, {"measurement": "IC50", "setting": "[1]", "value": 3.6, "unit": "µM"}, {"measurement": "IC50", "setting": "NIH3T3 [4]", "value": 16.3, "unit": "µM"}, {"measurement": "IC50", "setting": "[2]", "value": 0.17, "unit": "µM"}, {"measurement": "Activity", "setting": "NIH3T3MEN2A", "value": "Active"}]}
{"smiles": "O=C(Nc1ccccc1)Nc1ccc(/C=C2/C(=O)Nc3ccccc32)cc1", "values": [{"measurement": "IC50", "setting": "[1]", "value": 10, "unit": "µM"}, {"measurement": "Activity", "setting": "NIH3T3MEN2A", "value": "inactive"}]}
{"smiles": "O=C(Nc1ccccc1)Nc1ccc(/C=C2\\C(=O)N(O)c3ccccc32)cc1", "values": [{"measurement": "IC50", "setting": "[1]", "value": 7.5, "unit": "µM"}, {"measurement": "Activity", "setting": "NIH3T3MEN2A", "value": "inactive"}]}
{"smiles": "COc1cc2c(cc1OC)/C(=C\\c1ccc(C(=O)Nc3ccccc3)cc1)C(=O)N2", "values": [{"measurement": "IC50", "setting": "[1]", "value": 12.2, "unit": "µM"}, {"measurement": "Activity", "setting": "NIH3T3MEN2A", "value": "inactive"}]}
{"smiles": "COc1cc2c(cc1OC)/C(=C\\c1ccc(NC(=O)Nc3ccc(N(C)C)cc3)cc1)C(=O)N2", "values": [{"measurement": "IC50", "setting": "[1]", "value": "> 40", "unit": "µM"}, {"measurement": "Activity", "setting": "NIH3T3MEN2A", "value": "inactive"}]}
{"smiles": "COc1cc2c(cc1OC)/C(=C\\c1ccc(NC(=O)Nc3ccc(F)cc3)cc1)C(=O)N2", "values": [{"measurement": "IC50", "setting": "[1]", "value": 6.1, "unit": "µM"}, {"measurement": "Activity", "setting": "NIH3T3MEN2A", "value": "inactive"}]}
{"smiles": "COc1cc2c(cc1OC)/C(=C\\c1ccc(NC(=O)Nc3ccccc3)cc1)C(=O)N2", "values": [{"measurement": "IC50", "setting": "NIH3T3 [3]", "value": 8.7, "unit": "µM"}, {"measurement": "IC50", "setting": "[1]", "value": 4.6, "unit": "µM"}, {"measurement": "IC50", "setting": "NIH3T3 [4]", "value": 14, "unit": "µM"}, {"measurement": "Activity", "setting": "NIH3T3MEN2A", "value": "Active"}]}
{"smiles": "COc1cc2c(cc1OC)N(C)C(=O)/C2=C/c1ccc(NC(=O)Nc2ccccc2)cc1", "values": [{"measurement": "Activity", "setting": "[5]", "value": "inactive"}, {"measurement": "IC50", "setting": "NIH3T3 [3]", "value": 5.4, "unit": "µM"}, {"measurement": "IC50", "setting": "[1]", "value": 4.1, "unit": "µM"}, {"measurement": "IC50", "setting": "NIH3T3 [4]", "value": 6.6, "unit": "µM"}, {"measurement": "Activity", "setting": "NIH3T3MEN2A", "value": "Active"}]}
